ChEMBL document CHEMBL3576792, “Enhancement of antibiotic activity against multidrug-resistant bacteria by the efflux pump inhibitor 3,4-dibromopyrrole-2,5-dione isolated from a Pseudoalteromonas sp” (J Nat Prod, 2015)
≈ marks a conversion by molar mass, not a printed value. Calls of active or inactive are those of the source. The rule behind the calls is not given here.

Key:
[1] = tested on: Escherichia coli; experiment: Effect on intracellular H33342 accumulation in Escherichia coli AG100A delta acrAB mutant at 4 ug/ml after 60 mins by accumulation assay; type: functional
Procedure, shortened: (§1)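 AG100 (wild-type K-12) or AG100A (ΔacrAB) grown in Luria broth at 37 °C and 200 rpm to OD600 1.0, PBS-washed, diluted to OD600 0.3. Cells given 2.5 μM H33342 with 22 mM glucose at 37 °C for ~30 min until stable, then compound (0.06–64 μg/mL) added. Fluorescence (Ex 350/Em 460) read for 60 min, background subtracted. Final 4 time points averaged; one-way ANOVA/Dunnett vs Hoechst-only; n = 8.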

[2] = tested on: Escherichia coli; experiment: Antibacterial activity against Escherichia coli transformed with plasmid carrying MG1655 deltaBC/pABM by p-iodonitrotetrazolium chloride colorimetric assay; type: functional
Procedure, shortened: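 Two-fold broth microdilution in Mueller-Hinton broth, read by p-iodonitrotetrazolium chloride colorimetric assay. MIC is the lowest concentration giving no visible growth. MG1655 ΔacrB ΔtolC strains carrying pABM or pXYM were always cultured with 100 μg/mL ampicillin and 1 mM IPTG. Medium, inoculum and 1% DMSO (final) served as negative control.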

[3] = tested on: Escherichia coli K-12; experiment: Inhibition of AcrAB-TolC pump in Escherichia coli K-12 AG100 assessed as increase in intracellular H33342 fluorescence at 1 ug/ml after 60 mins by efflux inhibition assay; type: cell-based
Procedure, shortened: (§2)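 AG100 (wild-type K-12) or AG100A (ΔacrAB) cells were grown in Luria broth at 37 °C and 200 rpm to OD600 1.0, PBS-washed and diluted to OD600 0.3. Cells took up 2.5 μM Hoechst 33342 with 22 mM glucose at 37 °C for about 30 min, then compound (0.06–64 μg/mL) or PAβN (15.6 μg/mL) was added. Fluorescence (Ex 350/Em 460 nm) was followed for 60 min and corrected for background. The last four time points were compared to dye-only control by ANOVA with Dunnett's test, run in duplicate.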

[4] = tested on: Escherichia coli K-12; experiment: Inhibition of AcrAB-TolC pump in Escherichia coli K-12 AG100 assessed as increase in intracellular H33342 fluorescence at 0.25 ug/ml after 60 mins by efflux inhibition assay; type: cell-based
[5] = tested on: Escherichia coli; experiment: Potentiation of tetracycline-induced antibacterial activity Escherichia coli transformed with plasmid carrying MG1655 deltaBC/pABM by p-iodonitrotetrazolium chloride colorimetric assay; type: functional
[6] = tested on: Escherichia coli; experiment: Potentiation of chloramphenicol-induced antibacterial activity Escherichia coli AG102 overexpressing AcrAB-TolC by p-iodonitrotetrazolium chloride colorimetric assay; type: functional
[7] = tested on: Escherichia coli; experiment: Potentiation of piperacillin-induced antibacterial activity Escherichia coli AG102 overexpressing AcrAB-TolC assessed as piperacillin MIC by p-iodonitrotetrazolium chloride colorimetric assay; type: functional
Procedure, shortened: (§3)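 Checkerboard microdilution in Mueller-Hinton broth: two-fold dilutions of antibiotic crossed with dilutions of test compound above, at and below their MICs. Growth was read by INT colorimetric assay, with MIC as the lowest concentration showing no visible growth. FICs and FIC index were derived from these MICs. ΔBC/pABM and ΔBC/pXYM strains were grown with 100 μg/mL ampicillin and 1 mM IPTG.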

[8] = tested on: Escherichia coli; experiment: Potentiation of ciprofloxacin-induced antibacterial activity Escherichia coli AG102 overexpressing AcrAB-TolC by p-iodonitrotetrazolium chloride colorimetric assay; type: functional
[9] = tested on: Escherichia coli; experiment: Potentiation of levofloxacin-induced antibacterial activity Escherichia coli transformed with plasmid carrying MG1655 deltaBC/pABM assessed as levofloxacin MIC by p-iodonitrotetrazolium chloride colorimetric assay; type: functional; procedure, shortened: as §3
[10] = tested on: Escherichia coli K-12; experiment: Inhibition of AcrAB-TolC pump in Escherichia coli K-12 AG100 assessed as increase in intracellular H33342 fluorescence at 16 ug/ml after 60 mins by efflux inhibition assay; type: cell-based; procedure, shortened: as §2
[11] = tested on: Escherichia coli; experiment: Potentiation of kanamycin-induced antibacterial activity Escherichia coli transformed with plasmid carrying MG1655 deltaBC/pABM by p-iodonitrotetrazolium chloride colorimetric assay; type: functional
[12] = (§4) Inhibition of AcrAB-TolC pump in Escherichia coli AG100 assessed as increase in intracellular H33342 fluorescence after 60 mins by efflux inhibition assay; type: cell-based; conditions: AG100, 1 h; procedure, shortened: as §2
[13] = tested on: Escherichia coli; experiment: as §4; type: cell-based; procedure, shortened: as §2
[14] = tested on: Escherichia coli; experiment: Effect on intracellular H33342 accumulation in Escherichia coli AG100A delta acrAB mutant at 64 ug/ml after 60 mins by accumulation assay; type: functional
Procedure, shortened: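 Cells grown in Luria broth at 37 °C, 200 rpm to OD600 1.0, then washed twice in PBS and diluted in glucose-free PBS to OD600 0.3. H33342 was used at 2.5 μM with 22 mM glucose at 37 °C and allowed to accumulate for ~30 min. Compound was then added and fluorescence (Ex 350/Em 460 nm) followed for 60 min. Values are the mean RFU of the final 4 min, after media-plus-compound background was subtracted. Run in duplicate, n = 8.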

[15] = tested on: Escherichia coli; experiment: Potentiation of levofloxacin-induced antibacterial activity Escherichia coli transformed with plasmid carrying MG1655 deltaBC/pXYM assessed as levofloxacin MIC by p-iodonitrotetrazolium chloride colorimetric assay; type: functional; procedure, shortened: as §3
[16] = tested on: Escherichia coli; experiment: Potentiation of chloramphenicol-induced antibacterial activity Escherichia coli AG102 overexpressing AcrAB-TolC assessed as chloramphenicol MIC by p-iodonitrotetrazolium chloride colorimetric assay; type: functional; procedure, shortened: as §3
[17] = tested on: Escherichia coli K-12; experiment: Inhibition of AcrAB-TolC pump in Escherichia coli K-12 AG100 assessed as increase in intracellular H33342 fluorescence at 64 ug/ml after 60 mins by efflux inhibition assay; type: cell-based; procedure, shortened: as §2
[18] = tested on: Escherichia coli K-12; experiment: Inhibition of AcrAB-TolC pump in Escherichia coli K-12 AG100 assessed as inhibition of H33342 accumulation at 1 ug/ml after 60 mins by accumulation assay; procedure, shortened: as §1
[19] = tested on: Escherichia coli; experiment: Potentiation of erythromycin-induced antibacterial activity Escherichia coli transformed with plasmid carrying MG1655 deltaBC/pABM by p-iodonitrotetrazolium chloride colorimetric assay; type: functional
[20] = tested on: Escherichia coli; experiment: Potentiation of chloramphenicol-induced antibacterial activity Escherichia coli transformed with plasmid carrying MG1655 deltaBC/pABM by p-iodonitrotetrazolium chloride colorimetric assay; type: functional
[21] = tested on: Escherichia coli; experiment: Potentiation of kanamycin-induced antibacterial activity Escherichia coli transformed with plasmid carrying MG1655 deltaBC/pXYM assessed as kanamycin MIC by p-iodonitrotetrazolium chloride colorimetric assay; type: functional; procedure, shortened: as §3
[22] = tested on: Escherichia coli; experiment: Potentiation of tetracycline-induced antibacterial activity Escherichia coli AG102 overexpressing AcrAB-TolC by p-iodonitrotetrazolium chloride colorimetric assay; type: functional
[23] = tested on: Escherichia coli; experiment: Potentiation of chloramphenicol-induced antibacterial activity Escherichia coli transformed with plasmid carrying MG1655 deltaBC/pABM assessed as chloramphenicol MIC by p-iodonitrotetrazolium chloride colorimetric assay; type: functional; procedure, shortened: as §3
[24] = tested on: Escherichia coli; experiment: Effect on intracellular H33342 accumulation in Escherichia coli AG100A after 60 mins by efflux inhibition assay; type: functional, organism-based; procedure, shortened: as §2
[25] = tested on: Escherichia coli; experiment: Potentiation of ciprofloxacin-induced antibacterial activity Escherichia coli AG102 overexpressing AcrAB-TolC assessed as ciprofloxacin MIC by p-iodonitrotetrazolium chloride colorimetric assay; type: functional; procedure, shortened: as §3
[26] = tested on: Escherichia coli; experiment: Potentiation of erythromycin-induced antibacterial activity Escherichia coli transformed with plasmid carrying MG1655 deltaBC/pXYM by p-iodonitrotetrazolium chloride colorimetric assay; type: functional

O=C1NC(=O)C(Br)=C1Br
RFU [1]: 1200
MIC [2]: 256 µg/mL (≈ 1000 µM)
RFU [3]: -247
RFU [4]: -351
fractional inhibitory concentration index (FICI) [5]: 1
fractional inhibitory concentration index (FICI) [6]: 0.5
MIC [7]: 32 µg/mL
fractional inhibitory concentration index (FICI) [8]: 0.5
MIC [9]: 64 µg/mL
RFU [10]: -34
fractional inhibitory concentration index (FICI) [11]: 0.75
IC50 [12]: 0.79 µg/mL (≈ 3.1 µM)
inhibition [13]: Dose-dependent effect
RFU [14]: 1090
MIC [15]: 32 µg/mL
MIC [16]: 64 µg/mL
RFU [17]: -68
RFU [18]: 1010
fractional inhibitory concentration index (FICI) [19]: 0.19
fractional inhibitory concentration index (FICI) [20]: 0.75
MIC [21]: 32 µg/mL
fractional inhibitory concentration index (FICI) [22]: 0.31
MIC [23]: 128 µg/mL
inhibition [24]: inactive
MIC [25]: 2 µg/mL
fractional inhibitory concentration index (FICI) [26]: 0.31
